Assay [1] deals with Canis familiaris. In words: Urinary excretion collected at 1-6 hr time after oral administration in dog (four animals per dose) dosed at 0.39 mg/kg. Type of assay: functional, Canis lupus familiaris, Urine. An outline of the steps:
(§1)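 Trained male beagles, four per dose, fasted 24 h with tap water ad libitum. After bladder emptying, given 20 mL/kg tap water by stomach tube, then 4 mL/kg at each hourly catheterization; 2 h control collection, then oral dosing. Urine volume and Na⁺ (flame photometry) reported for 1–6, 7–24 and 1–24 h post-dose periods.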

Assay [2] deals with Canis familiaris. In words: urinary excretion collected at 1-6 hr time after oral administration in dog (four animals per dose) dosed at 0.05 mg/kg. Type of assay: functional, Canis lupus familiaris, Urine. An outline of the steps:
(§2)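 Trained male beagles, four per dose, fasted 24 h with tap water ad libitum. The bladder was emptied by catheter, then 20 mL/kg tap water was given by stomach tube. Dogs were catheterized hourly with 4 mL/kg water orally each time, and the first 2 h served as control. Compound was given orally after the second catheterization. Urine volume and flame-photometric Na⁺ were measured over 1-6, 7-24 and 1-24 h.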

Assay [3] relates to Canis familiaris. In words: urinary excretion collected at 1-24 hr time after oral administration in dog (four animals per dose) dosed at 0.05 mg/kg. In kind it is functional, Canis lupus familiaris, Urine. An outline of the steps: as §2
Assay [4] concerns Canis familiaris. As to the kind of experiment: sodium excretion collected at 1-6 hr time after oral administration in dog (four animals per dose) dosed at 0.39 mg/kg. In kind it is functional, Canis lupus familiaris. An outline of the steps:
as §1

Assay [5] has as its system Canis familiaris. As to the kind of experiment: urinary excretion collected at 1-24 hr time after oral administration in dog (four animals per dose) dosed at 3.12 mg/kg. In kind it is functional, Canis lupus familiaris, Urine. An outline of the steps:
as §2

Assay [6] concerns Canis familiaris. In words: sodium excretion collected at 1-6 hr time after oral administration in dog (four animals per dose) at dose 0.39 mg/kg. In kind it is functional, Canis lupus familiaris. An outline of the steps:
as §1

Assay [7] relates to Canis familiaris. As to the kind of experiment: Urinary excretion collected at 1-6 hr time after oral administration in dog (four animals per dose) at dose 0.39 mg/kg. In kind it is functional, Canis lupus familiaris, Urine. An outline of the steps:
as §1

Assay [8] relates to Canis familiaris. In words: sodium excretion collected at 1-24 hr time after oral administration in dog (four animals per dose) at dose 0.39 mg/kg. In kind it is functional, Canis lupus familiaris. An outline of the steps:
as §1

The species entered for the next assay is Rattus norvegicus. As to the kind of experiment: Effect on inulin U/P ratio in rats in comparison to furosemide activity.
Assay [9] concerns Canis familiaris. In words: Saluretic activity in the dog measured as concentration of K+ in urinary excretion (2 animals/dose) at (dose 12.5 mg/Kg, perorally). Type of assay: functional, Canis lupus familiaris, Urine. An outline of the steps:
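Male beagles trained to rest on a table and to accept stomach tube and catheter. Food withdrawn 24 h before, tap water ad libitum. Bladder emptied by catheter, then 20 mL/kg tap water by stomach tube. Catheterized hourly up to 8 h with 4 mL/kg water orally each time; first 2 h urine served as control. Oral dosing after second catheterization. Pooled 1–6 h urine; Na⁺/K⁺ by flame photometry, Cl⁻ argentometrically.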

The test system of assay [10] is Canis familiaris. In words: Urinary excretion collected at 1-24 hr time after oral administration in dog (four animals per dose) at dose 1.56 mg/kg. In kind it is functional, Canis lupus familiaris, Urine. An outline of the steps:
as §1

For assay [11], the system named is Canis familiaris. In words: Urinary excretion collected at 7-24 hr time after oral administration in dog (four animals per dose) at dose 6.25 mg/kg. Type of assay: functional, Canis lupus familiaris, Urine. An outline of the steps:
as §1

Assay [12] has as its system Canis familiaris. In words: sodium excretion collected at 1-6 hr time after oral administration in dog (four animals per dose) at dose 1.56 mg/kg. Type of assay: functional, Canis lupus familiaris. An outline of the steps:
as §1

`CN(c1ccccc1)c1cc(NCc2ccco2)c(S(=O)(=O)[O-])cc1S(N)(=O)=O.[Na+]`: the Urinary excretion in the assay with Canis familiaris [1] was 75.3 mL/kg; with Canis familiaris [2] it was 40.5 mL/kg; with Canis familiaris [3] it was 50.6 mL/kg; with Canis familiaris [5] it was 102 mL/kg. Besides, the Na+ excretion in the assay with Canis familiaris [4] amounted to 5.26 mequiv kg-1.

Take `NS(=O)(=O)c1cc(S(=O)(=O)[O-])c(NCc2ccco2)cc1Oc1ccccc1.[Na+]`: the Na+ excretion in the assay with Canis familiaris [6] is 1.57 mequiv kg-1; with Canis familiaris [8], 2.04 mequiv/kg; with Canis familiaris [12], 4.97 mequiv kg-1. The values for the Urinary excretion in the assay with Canis familiaris [7], in the assay on Canis familiaris [10] and with Canis familiaris [11] were 41.6 mL/kg, 78.9 mL/kg and 38.3 mL/kg, respectively. Also, the Ratio in the assay filed under Rattus norvegicus is listed as 7.66. In the assay with Canis familiaris [9], this molecule yielded a Saldiuretic activity of 1.17 m equiv 6hr-1 kg-1.
